Measured values taken from ChEMBL document CHEMBL4825669, “Synthesis, Molecular Pharmacology, and Structure-Activity Relationships of 3-(Indanoyl)indoles as Selective Cannabinoid Type 2 Receptor Antagonists” (J Med Chem, 2021).

Experiments:
Cannabinoid receptor 1 [1] = target: T1, Cannabinoid receptor 1 (Homo sapiens, UniProt P21554); test: Displacement of [3H]-CP55940 from human CB1 receptor expressed in CHO cells at 1 uM incubated for 90 mins by liquid scintillation spectrophotometry relative to control; format: cell-based
Procedure, shortened: (§1)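 Membrane protein was 100 μg for CHO-hCB1 and 50 μg for CHO-hCB2. Incubation 90 min at room temperature. Nonspecific binding set with 10 μM WIN-55,212-2. Stopped by GF/B filtration with three ice-cold washes, then liquid scintillation counting.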

Cannabinoid receptor 2 [2] = target: T2, Cannabinoid receptor 2 (Homo sapiens, UniProt P34972); test: Antagonist activity at human CB2 receptor expressed in CHO cell membrane assessed as stimulation of [35S]GTPgammaS binding at 10 uM by liquid scintillation spectrophotometry; format: functional, cell membranes; parameters: scale not given: the % may be the effect or the level left
Procedure, shortened: (§2)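 CHO cell membranes expressing hCB2, 25 or 50 µg protein, incubated in triplicate with 0.1 nM [35S]GTPγS. Buffer: 20 mM HEPES, 100 mM NaCl, 10 mM MgCl2, 0.05% BSA, 20 units/L adenosine deaminase. Reaction 30 min at 30 °C, stopped by filtration on GF/B with ice-cold washes, counted by liquid scintillation. Nonspecific binding set with 10 μM unlabelled GTPγS.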

Cannabinoid receptor 2 [3] = target: T2, Cannabinoid receptor 2; test: Displacement of [3H]-CP55940 from human CB2 receptor expressed in CHO cells at 1 uM incubated for 90 mins by liquid scintillation spectrophotometry relative to control; format: cell-based; procedure, shortened: as §1
Cannabinoid receptor 1 [4] = target: T1, Cannabinoid receptor 1; test: Binding affinity to human CB1 receptor assessed as free binding energy; format: cell-based; settings: CHO, filed as antagonist
Cannabinoid receptor 2 [5] = target: T2, Cannabinoid receptor 2; test: Binding affinity to human CB2 receptor assessed as free binding energy; format: cell-based; settings: CHO, filed as antagonist
Cannabinoid receptor 1 [6] = target: T1, Cannabinoid receptor 1; test: Displacement of [3H]-CP55940 from human CB1 receptor expressed in CHO cells incubated for 90 mins by liquid scintillation spectrophotometry relative to control; format: cell-based; procedure, shortened: as §1
Cannabinoid receptor 2 [7] = target: T2, Cannabinoid receptor 2; test: Displacement of [3H]-CP55940 from human CB2 receptor expressed in CHO cells incubated for 90 mins by liquid scintillation spectrophotometry relative to control; format: cell-based; procedure, shortened: as §1
CHO = test: Selectivity index, ratio of Ki for human CB1 receptor expressed in CHO cells to Ki for human CB2 receptor expressed in CHO cells; format: cell-based
Cannabinoid receptor 2 [8] = target: T2, Cannabinoid receptor 2; test: Antagonist activity at human CB2 receptor expressed in CHO cell membrane assessed as reduction in CP55940-induced [35S]GTPgammaS binding by liquid scintillation spectrophotometry; format: functional, cell membranes; procedure, shortened: as §2

T1 sequence (P21554 whole entry): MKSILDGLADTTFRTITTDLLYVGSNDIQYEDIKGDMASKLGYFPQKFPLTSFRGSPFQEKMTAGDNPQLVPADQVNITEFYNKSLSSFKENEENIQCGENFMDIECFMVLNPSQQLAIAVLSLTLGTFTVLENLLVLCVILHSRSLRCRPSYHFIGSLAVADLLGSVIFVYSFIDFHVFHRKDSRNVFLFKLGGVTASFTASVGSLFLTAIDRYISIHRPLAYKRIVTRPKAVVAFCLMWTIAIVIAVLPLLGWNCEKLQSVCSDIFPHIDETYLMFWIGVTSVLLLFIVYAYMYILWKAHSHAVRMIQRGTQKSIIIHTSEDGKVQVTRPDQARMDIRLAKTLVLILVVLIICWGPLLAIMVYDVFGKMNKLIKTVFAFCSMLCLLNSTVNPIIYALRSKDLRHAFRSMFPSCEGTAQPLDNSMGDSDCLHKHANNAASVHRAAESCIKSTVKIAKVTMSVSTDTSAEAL
T2 sequence (P34972 whole entry): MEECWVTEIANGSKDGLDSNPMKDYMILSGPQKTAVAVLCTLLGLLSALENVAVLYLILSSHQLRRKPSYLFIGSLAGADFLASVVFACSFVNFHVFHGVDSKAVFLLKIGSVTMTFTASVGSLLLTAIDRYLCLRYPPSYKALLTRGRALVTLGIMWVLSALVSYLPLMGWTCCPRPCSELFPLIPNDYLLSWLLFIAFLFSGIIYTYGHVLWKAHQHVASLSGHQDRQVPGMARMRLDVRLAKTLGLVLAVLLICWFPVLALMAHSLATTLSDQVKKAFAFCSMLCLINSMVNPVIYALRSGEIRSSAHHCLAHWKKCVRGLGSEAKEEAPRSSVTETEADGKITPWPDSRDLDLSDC

## CCCCn1cc(C(=O)c2ccc3c(c2)CC(C)(C)C3)c2ccccc21
Cannabinoid receptor 1 [1]; filed as antagonist
  Activity: 82.7%
Cannabinoid receptor 2 [2]; filed as antagonist
  Activity: 102%
Cannabinoid receptor 2 [3]; filed as antagonist
  Activity: 92.9%

## C=CCCCn1cc(C(=O)c2ccc3c(c2)CC(C)(C)C3)c2ccccc21
Cannabinoid receptor 1 [1]; filed as antagonist
  Activity: 80%
Cannabinoid receptor 2 [2]; filed as antagonist
  Activity: 92%
Cannabinoid receptor 1 [4]
  deltaG: -9.36 °C
Cannabinoid receptor 2 [5]
  deltaG: -10.7
Cannabinoid receptor 2 [3]; filed as antagonist
  Activity: 95.2%
Cannabinoid receptor 1 [6]
  Ki: 152 nM
Cannabinoid receptor 2 [7]
  Ki: 15.6 nM

## CC/C=C/Cn1c(C)c(C(=O)c2ccc3c(c2)CC(C)(C)C3)c2ccccc21
Cannabinoid receptor 1 [1]
  Activity: 35.1%
Cannabinoid receptor 2 [3]; filed as antagonist
  Activity: 73.7%

## CCCn1c(C)c(C(=O)c2ccc3c(c2)CC(C)(C)C3)c2ccccc21
Cannabinoid receptor 1 [1]
  Activity: 44.4%
Cannabinoid receptor 2 [3]; filed as antagonist
  Activity: 73.9%

## CC1(C)Cc2ccc(C(=O)c3cn(Cc4ccccc4)c4ccccc34)cc2C1
Cannabinoid receptor 1 [1]; filed as antagonist
  Activity: 69.2%
Cannabinoid receptor 2 [2]; filed as antagonist
  Activity: 87%
Cannabinoid receptor 2 [3]; filed as antagonist
  Activity: 84.6%

## CC(C)Cn1cc(C(=O)c2ccc3c(c2)CC(C)(C)C3)c2ccccc21
Cannabinoid receptor 1 [1]; filed as antagonist
  Activity: 422%
Cannabinoid receptor 2 [3]; filed as antagonist
  Activity: 83.1%

## CCC#CCn1cc(C(=O)c2ccc3c(c2)CC(C)(C)C3)c2ccccc21
Cannabinoid receptor 1 [1]; filed as antagonist
  Activity: 55.6%
Cannabinoid receptor 2 [3]; filed as antagonist
  Activity: 65.9%

## Cn1cc(C(=O)c2ccc3c(c2)CC(C)(C)C3)c2ccccc21
Cannabinoid receptor 1 [1]
  Activity: 10.8%
Cannabinoid receptor 2 [3]
  Activity: 23.9%

## CCCn1cc(C(=O)c2ccc3c(c2)CC(C)(C)C3)c2ccccc21
Cannabinoid receptor 1 [1]
  Activity: 47.4%
Cannabinoid receptor 2 [2]; filed as antagonist
  Activity: 99%
CHO
  Selectivity Index: 19.7
Cannabinoid receptor 1 [4]
  deltaG: -7.68 kcal/mol
Cannabinoid receptor 2 [5]
  deltaG: -9.45 kcal/mol
Cannabinoid receptor 2 [3]; filed as antagonist
  Activity: 90.5%
Cannabinoid receptor 1 [6]
  Ki: 2560 nM
Cannabinoid receptor 2 [7]
  Ki: 130 nM

## CCCCCn1cc(C(=O)c2cccc3c2CC(C)(C)C3)c2ccccc21
Cannabinoid receptor 1 [1]; filed as antagonist
  Activity: 85.7%
Cannabinoid receptor 2 [2]; filed as antagonist
  Activity: 134%
CHO
  Selectivity Index: 1.1
Cannabinoid receptor 1 [4]
  deltaG: -12.1 kcal/mol
Cannabinoid receptor 2 [5]
  deltaG: -12.2 kcal/mol
Cannabinoid receptor 2 [3]; filed as antagonist
  Activity: 94.1%
Cannabinoid receptor 1 [6]
  Ki: 1.46 nM
Cannabinoid receptor 2 [7]
  Ki: 1.36 nM

## COc1ccc(C(=O)c2c(C)n(CCN3CCOCC3)c3cc(I)ccc23)cc1
Cannabinoid receptor 2 [2]
  Activity: 67%

## C#CCCCn1cc(C(=O)c2ccc3c(c2)CC(C)(C)C3)c2ccccc21
Cannabinoid receptor 1 [1]; filed as antagonist
  Activity: 71%
Cannabinoid receptor 2 [2]; filed as antagonist
  Activity: 96%
Cannabinoid receptor 1 [4]
  deltaG: -8.91 °C
Cannabinoid receptor 2 [5]
  deltaG: -10.5
Cannabinoid receptor 2 [3]; filed as antagonist
  Activity: 92.8%
Cannabinoid receptor 1 [6]
  Ki: 325 nM
Cannabinoid receptor 2 [7]
  Ki: 24 nM

## Cc1c(C(=O)c2ccc3c(c2)CC(C)(C)C3)c2ccccc2n1Cc1ccccc1
Cannabinoid receptor 1 [1]
  Activity: 18.1%
Cannabinoid receptor 2 [3]; filed as antagonist
  Activity: 51.2%

## CCCCCn1c(C)c(C(=O)c2ccc3c(c2)CC(C)(C)C3)c2ccccc21
Cannabinoid receptor 1 [1]; filed as antagonist
  Activity: 53.8%
Cannabinoid receptor 2 [3]; filed as antagonist
  Activity: 83.6%

## CC/C=C/Cn1cc(C(=O)c2ccc3c(c2)CC(C)(C)C3)c2ccccc21
Cannabinoid receptor 1 [1]; filed as antagonist
  Activity: 84.2%
Cannabinoid receptor 2 [2]; filed as antagonist
  Activity: 81%
Cannabinoid receptor 2 [3]; filed as antagonist
  Activity: 86.9%

## CCOC(=O)Cn1cc(C(=O)c2ccc3c(c2)CC(C)(C)C3)c2ccccc21
Cannabinoid receptor 1 [1]
  Activity: 19.4%
Cannabinoid receptor 2 [3]
  Activity: 18%

## C#CCn1c(C)c(C(=O)c2ccc3c(c2)CC(C)(C)C3)c2ccccc21
Cannabinoid receptor 1 [1]; filed as antagonist
  Activity: 51.9%
Cannabinoid receptor 2 [3]; filed as antagonist
  Activity: 63%

## CC1(C)Cc2ccc(C(=O)c3c[nH]c4ccccc34)cc2C1
Cannabinoid receptor 1 [1]
  Activity: 9.4%
Cannabinoid receptor 2 [3]
  Activity: 22.2%

## CCCCCCn1c(C)c(C(=O)c2ccc3c(c2)CC(C)(C)C3)c2ccccc21
Cannabinoid receptor 1 [1]
  Activity: 26.2%
Cannabinoid receptor 2 [3]; filed as antagonist
  Activity: 55%

## C=CCCCn1c(C)c(C(=O)c2ccc3c(c2)CC(C)(C)C3)c2ccccc21
Cannabinoid receptor 1 [1]
  Activity: 38.6%
Cannabinoid receptor 2 [3]; filed as antagonist
  Activity: 86.4%

## CCCCn1c(C)c(C(=O)c2ccc3c(c2)CC(C)(C)C3)c2ccccc21
Cannabinoid receptor 1 [1]
  Activity: 43.5%
Cannabinoid receptor 2 [3]; filed as antagonist
  Activity: 85.4%

## C#CCCCn1c(C)c(C(=O)c2ccc3c(c2)CC(C)(C)C3)c2ccccc21
Cannabinoid receptor 1 [1]
  Activity: 41.9%
Cannabinoid receptor 2 [2]; filed as antagonist
  Activity: 121%
Cannabinoid receptor 1 [4]
  deltaG: -7.85 °C
Cannabinoid receptor 2 [5]
  deltaG: -9.89
Cannabinoid receptor 2 [3]; filed as antagonist
  Activity: 93.1%
Cannabinoid receptor 1 [6]
  Ki: 1900 nM
Cannabinoid receptor 2 [7]
  Ki: 62.5 nM

## Cc1c(C(=O)c2ccc3c(c2)CC(C)(C)C3)c2ccccc2n1Cc1ccc(F)cc1
Cannabinoid receptor 1 [1]
  Activity: 38.4%
Cannabinoid receptor 2 [3]
  Activity: 48.8%

## CCCCCn1cc(C(=O)c2cccc3ccccc23)c2ccccc21
CHO
  Selectivity Index: 3.1
Cannabinoid receptor 1 [6]
  Ki: 9 nM
Cannabinoid receptor 2 [7]
  Ki: 2.94 nM

## CCCCCCn1cc(C(=O)c2ccc3c(c2)CC(C)(C)C3)c2ccccc21
Cannabinoid receptor 1 [1]; filed as antagonist
  Activity: 79.1%
Cannabinoid receptor 2 [2]; filed as antagonist
  Activity: 102%
Cannabinoid receptor 2 [3]; filed as antagonist
  Activity: 83.6%

## CCCCCn1cc(C(=O)c2ccc3c(c2)CC(C)(C)C3)c2ccccc21
Cannabinoid receptor 2 [8]
  IC50: 1800 nM
Cannabinoid receptor 2 [8]; filed as antagonist
  Kb: 9.7 nM
Cannabinoid receptor 1 [1]; filed as antagonist
  Activity: 93.4%
Cannabinoid receptor 2 [2]; filed as antagonist
  Activity: 108%
CHO
  Selectivity Index: 7.9
Cannabinoid receptor 1 [4]
  deltaG: -10.2 kcal/mol
Cannabinoid receptor 2 [5]
  deltaG: -11.5 kcal/mol
Cannabinoid receptor 2 [3]; filed as antagonist
  Activity: 99.8%
Cannabinoid receptor 1 [6]
  Ki: 38.8 nM
Cannabinoid receptor 2 [7]
  Ki: 4.9 nM

## C#CCn1cc(C(=O)c2ccc3c(c2)CC(C)(C)C3)c2ccccc21
Cannabinoid receptor 1 [1]
  Activity: 33.4%
Cannabinoid receptor 2 [3]; filed as antagonist
  Activity: 56%

## CC/C=C\Cn1cc(C(=O)c2ccc3c(c2)CC(C)(C)C3)c2ccccc21
Cannabinoid receptor 1 [1]; filed as antagonist
  Activity: 60.7%
Cannabinoid receptor 2 [2]; filed as antagonist
  Activity: 106%
Cannabinoid receptor 2 [3]; filed as antagonist
  Activity: 86.4%

## CC1(C)Cc2ccc(C(=O)c3cn(Cc4ccc(F)cc4)c4ccccc34)cc2C1
Cannabinoid receptor 1 [1]; filed as antagonist
  Activity: 88%
Cannabinoid receptor 2 [2]; filed as antagonist
  Activity: 90%
Cannabinoid receptor 2 [3]; filed as antagonist
  Activity: 92.3%

## CCC#CCn1c(C)c(C(=O)c2ccc3c(c2)CC(C)(C)C3)c2ccccc21
Cannabinoid receptor 1 [1]
  Activity: 16.4%
Cannabinoid receptor 2 [3]
  Activity: 30.2%

## C=CCn1cc(C(=O)c2ccc3c(c2)CC(C)(C)C3)c2ccccc21
Cannabinoid receptor 1 [1]
  Activity: 16%
Cannabinoid receptor 2 [3]; filed as antagonist
  Activity: 60.6%

## CC/C=C\Cn1c(C)c(C(=O)c2ccc3c(c2)CC(C)(C)C3)c2ccccc21
Cannabinoid receptor 1 [1]
  Activity: 43%
Cannabinoid receptor 2 [3]; filed as antagonist
  Activity: 82.9%
